Source: publication PMC6001687 (The Journal of Dermatology, 2018)
“And” between values parts separate entries of the source, which are not always exact repeats. Equal entries are not always repeated.

Key:
[1] = Plasma pharmacokinetics after topical application, QBX1‐2 study; format: in vivo, human
Method in brief: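 Japanese healthy male volunteers or adult atopic dermatitis patients; 5 g ointment to back skin or eczematous areas, either once (removed at 24 h) or twice daily at 12-h intervals for 7 days. Plasma at 0–48 h after single dose; repeated dosing on days 1 and 7 at 0–24 h after morning dose, plus day-4 trough. LC-MS/MS, LLOQ 1 ng/mL (below set to zero); non-compartmental. Tmax as median.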

[2] = Urine pharmacokinetics after topical application, QBX1‐2 study; format: in vivo, human
Method in brief: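 Adult atopic dermatitis patients; 5 g ointment to eczematous areas twice daily for 7 days. On day 7, urine collected at 0–4, 4–8, 8–12 and 12–24 h, assayed by LC-MS/MS (LLOQ 25 ng/mL). Amount excreted = sum over intervals of concentration × urine volume. Renal clearance = amount excreted ÷ plasma AUCtau (12-h dosing interval, non-compartmental).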

JAK1 = conditions: read-out: half maximal inhibitory concentration, JAK1; cited from earlier work
JAK2 = conditions: read-out: half maximal inhibitory concentration, JAK2; cited from earlier work
JAK3 = conditions: read-out: half maximal inhibitory concentration, JAK3; cited from earlier work
Tyk2 = conditions: read-out: half maximal inhibitory concentration, Tyk2; cited from earlier work
[3] = p.o. administration; ref data not published; cited from earlier work

Tmax ([1]; human, plasma, topical, 5 g of 3% ointment twice daily): 4 h
CL renal ([2]; human, urine and plasma, topical, 5 g of 3% ointment twice daily): 330 mL/min
fe (fraction excreted into urine to the applied dose) ([2]; part 1, healthy volunteers, single application of 3% JTE‐052 ointment, 0–48‐h interval, n = 6): 0.016% and 0.016 ± 0.007%
fe (fraction excreted into urine to the applied dose) ([2]; part 2, AD patients, single application of 1% JTE‐052 ointment, 0–48‐h interval, n = 6): 0.382% and 0.382 ± 0.341%
fe (fraction excreted into urine to the applied dose) ([2]; part 2, AD patients, single application of 3% JTE‐052 ointment, 0–48‐h interval, n = 5): 0.406% and 0.406 ± 0.508%
fe (fraction excreted into urine to the applied dose) ([2]; part 3, AD patients, repeated application of 1% JTE‐052 ointment, day 7 after the morning application, 0–12‐h interval, n = 8): 0.191% and 0.191 ± 0.174%
fe (fraction excreted into urine to the applied dose) ([2]; part 3, AD patients, repeated application of 3% JTE‐052 ointment, day 7 after the morning application, 0–12‐h interval, n = 7): 0.289% and 0.289 ± 0.136%
SMILES: C[C@H]1CN(C(=O)CC#N)[C@]12CCN(c1ncnc3[nH]ccc13)C2 [JTE‐052]
half‐life [3]: ~ 4 h
